Experimental data: ChEMBL document CHEMBL2331253, “Atropisomeric dihydroanthracenones as inhibitors of multiresistant Staphylococcus aureus” (J Med Chem, 2013)
In brackets after ≈: the same amount, converted by molar mass. Activity calls are given as the source filed them. The rule behind the calls is not given here.

Legend:
Bacillus subtilis [1] = test: Induction of yorB promoter in Bacillus subtilis IS34 after 3 hrs at 0.01 to 100 ug/ml by luciferase reporter gene assay; format: functional
Outline: (§1)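 Promoter–firefly luciferase fusions were built in B. subtilis IS34. Luminescence was read in a plate reader and expressed as percent of the untreated control. One representative experiment.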

Bacillus subtilis [2] = test: Induction of recA promoter in Bacillus subtilis YB3001 using 4-methylumbelliferyl beta D-galactopyranoside as substrate incubated for 3 hrs prior to substrate addition measured after 1 hr by beta galactosidase reporter gene assay relative to control; format: functional
Outline: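 recA–β-galactosidase reporter in B. subtilis YB3001. Twofold compound dilutions in lysogeny broth were inoculated with mid-exponential cells and incubated 3 h at 37 °C, then frozen at −20 °C overnight. Cells were lysed with lysozyme (30 min, 37 °C) and Triton X-100. MUG was added and incubated 1 h at 25 °C. Fluorescence read at ex 360/em 450 nm.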

Bacillus subtilis [3] = test: Induction of bmrC promoter in Bacillus subtilis IS34 promoter at 64 ug/mL after 3 hrs by luciferase reporter gene assay; format: functional, organism-based; outline: as §1
Bacillus subtilis [4] = test: Induction of helD promoter in Bacillus subtilis IS34 at 64 ug/mL after 3 hrs by luciferase reporter gene assay; format: functional, organism-based; outline: as §1
Bacillus subtilis [5] = test: Induction of liaI promoter in Bacillus subtilis IS34 promoter at 64 ug/mL after 3 hrs by luciferase reporter gene assay; format: functional, organism-based; outline: as §1
Bacillus subtilis [6] = test: Antibacterial activity against Bacillus subtilis subsp. subtilis str. 168 trpC2 assessed as concentration required for partial growth inhibition by CLSI broth microdilution method; format: functional
Klebsiella pneumoniae = test: Antibacterial activity against doxycycline, kanamycin-resistant Klebsiella pneumoniae ATCC 27799 assessed as growth inhibition by CLSI broth microdilution method; format: functional
Outline: (§2)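 MICs determined by CLSI broth microdilution in Mueller–Hinton broth. Inoculum was prepared by direct colony suspension, at 5 × 10^5 CFU/mL.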

Escherichia coli [7] = test: Antibacterial activity against ciprofloxacin-resistant Escherichia coli WT-3-1 MB2 assessed as growth inhibition by CLSI broth microdilution method; format: functional; outline: as §2
Escherichia coli [8] = test: Antibacterial activity against Escherichia coli ATCC 25922 assessed as growth inhibition by CLSI broth microdilution method; format: functional
Bacillus subtilis [9] = test: Antibacterial activity against Bacillus subtilis subsp. subtilis str. 168 trpC2 assessed as growth inhibition by CLSI broth microdilution method; format: functional
Enterococcus faecium = test: Antibacterial activity against clarithromycin, erythromycin, telithromycin, vancomycin-resistant Enterococcus faecium 6011 assessed as growth inhibition by CLSI broth microdilution method; format: functional; outline: as §2
Enterococcus faecalis = test: Antibacterial activity against clarithromycin, erythromycin, moxifloxacin, telithromycin, vancomycin-resistant Enterococcus faecalis UW 2689 assessed as growth inhibition by CLSI broth microdilution method; format: functional; outline: as §2
Streptococcus agalactiae = test: Antibacterial activity against doxycycline-intermediate Streptococcus agalactiae 013761 assessed as growth inhibition by CLSI broth microdilution method; format: functional
Streptococcus pneumoniae = test: Antibacterial activity against Streptococcus pneumoniae ATCC 49619 assessed as growth inhibition by CLSI broth microdilution method; format: functional
Staphylococcus aureus [10] = test: (§3) Antibacterial activity against amoxicillin, chloramphenicol, ciprofloxacin, clindamycin, erythromycin, fosmidomycin, gentamycin, kanamycin, nitrofurantoin, telithromycin, methicillin-resistant Staphylococcus aureus 25697 assessed as growth inhibition by CLSI broth microdilution method; format: functional; outline: as §2
Staphylococcus aureus [11] = test: (§4) Antibacterial activity against ceftazidime, clarithromycin, ciprofloxacin, clindamycin, doxycycline, erythromycin, methicillin, moxifloxacin, kanamycin, telithromycin, rifampicin, methicillin-resistant, vancomycin-intermediate Staphylococcus aureus subsp. aureus Mu50 assessed as concentration required for partial growth inhibition by CLSI broth microdilution method; format: functional
Staphylococcus aureus [12] = test: Antibacterial activity against Staphylococcus aureus ATCC 29213 assessed as concentration required for partial growth inhibition by CLSI broth microdilution method; format: functional
Staphylococcus aureus [13] = test: Antibacterial activity against Staphylococcus aureus ATCC 29213 assessed as growth inhibition by CLSI broth microdilution method; format: functional; outline: as §2
BALB/3T3 [14] = test: Cytotoxicity against mouse BALB/3T3 cells assessed as growth inhibition after 48 hrs by Alamar blue assay; format: cell-based; conditions: BALB/3T3, 48 h
Outline: (§5)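 THP-1 cells were kept in RPMI-1640 with 10% FCS. BALB/3T3 cells were kept in DMEM with 10% FCS. Cells were plated at 10^4 per well without antibiotics and exposed to 0.016−32 μg/mL (final, 0.32% DMSO) for 48 h at 37 °C, 5% CO2. AlamarBlue was added for 24 h more. Fluorescence (ex 560/em 600 nm) was expressed relative to untreated cells.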

THP-1 [15] = test: Cytotoxicity against human THP1 cells assessed as growth inhibition after 48 hrs by Alamar blue assay; format: cell-based; conditions: THP-1, 48 h; outline: as §5
Pseudomonas aeruginosa = test: Antibacterial activity against ceftazidime, ciprofloxacin, cefepime, gentamycin, imipenem, meropenem, piperacillin/tazobactam-resistant Pseudomonas aeruginosa 63230 assessed as growth inhibition by CLSI broth microdilution method; format: functional; outline: as §2
Streptococcus pyogenes = test: Antibacterial activity against doxycycline-intermediate Streptococcus pyogenes 014327 assessed as growth inhibition by CLSI broth microdilution method; format: functional
Staphylococcus aureus [16] = test: as §4, with “as” for “as concentration required for partial”; format: functional; outline: as §2
Bacillus subtilis [17] = test: Antibacterial activity against Bacillus subtilis subsp. subtilis str. 168 trpC2 assessed as growth inhibition measured at 5 mins interval over 20 hrs by spectrophotometric analysis relative to control; format: functional, organism-based
Outline: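 B. subtilis 168 trpC2 was grown in lysogeny broth, shaken, at 37 °C. Dilution and inoculum were as for broth microdilution. OD600 was read every 5 min over 20 h in untreated versus treated cultures.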

Staphylococcus aureus [18] = test: Antibacterial activity against Staphylococcus aureus subsp. aureus Mu50 assessed as growth inhibition measured at 5 mins interval over 20 hrs by spectrophotometric analysis relative to control; format: functional
Outline: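 S. aureus Mu50 was grown in Mueller−Hinton broth at 37 °C with shaking between reads. Dilution and inoculum were as for broth microdilution, with compound at 0.031–64 μg/mL. OD600 was read at 5 min intervals over 20 h against an untreated control. Run in triplicate.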

THP-1 [19] = test: Cytotoxicity against human THP1 cells assessed as growth inhibition up to 32 ug/mL after 48 hrs by Alamar blue assay; format: cell-based; conditions: thp-1, 48 h; outline: as §5
BALB/3T3 [20] = test: Cytotoxicity against mouse BALB/3T3 cells assessed as growth inhibition up to 32 ug/mL after 48 hrs by Alamar blue assay; format: cell-based; conditions: balb/3t3, 48 h; outline: as §5
Bacillus subtilis [21] = test: Antibacterial activity against Bacillus subtilis subsp. subtilis str. 168 trpC2 assessed as induction of SOS response-mediated DNA degradation at 0.125 ug/mL after 120 mins by DAPI staining-based fluorescence microscopic analysis; format: functional, organism-based
Outline: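 B. subtilis 168 trpC2 was grown in lysogeny broth to OD600 0.1−0.3, then treated in plates at 37 °C with shaking. Aliquots were taken 30−180 min after addition and stained 60 s with DAPI (1 μg/mL stock). Cells were immobilized on 1% agarose slides and imaged by phase contrast and fluorescence. Performed twice.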

Bacillus subtilis [22] = test: Induction of yorB promoter in Bacillus subtilis IS34 after 3 hrs at 0.001 to 10 ug/ml by luciferase reporter gene assay; format: functional; outline: as §1
Bacillus subtilis [23] = test: Induction of yorB promoter in Bacillus subtilis IS34 after 3 hrs by luciferase reporter gene assay relative to control; format: functional; outline: as §1
Staphylococcus aureus [24] = test: as §3, with “assessed as concentration required for partial growth inhibition” for “assessed as growth inhibition”; format: functional

Structure (SMILES)	Activity (Bacillus subtilis [1])	Activity (Bacillus subtilis [2])	Activity (Bacillus subtilis [3])	Activity (Bacillus subtilis [4])	Activity (Bacillus subtilis [5])	MIC (Klebsiella pneumoniae) [µg/mL]	MIC (Escherichia coli [7]) [µg/mL]	MIC (Escherichia coli [8]) [µg/mL]	MIC (Bacillus subtilis [9]) [µg/mL]	MIC (Enterococcus faecium) [µg/mL]	MIC (Enterococcus faecalis) [µg/mL]	MIC (Streptococcus agalactiae) [µg/mL]	MIC (Streptococcus pneumoniae) [µg/mL]	MIC (Staphylococcus aureus [10]) [µg/mL]	MIC (Staphylococcus aureus [13]) [µg/mL]	IC50 (BALB/3T3 [14]) [µg/mL]	IC50 (THP-1 [15]) [µg/mL]	MIC (Pseudomonas aeruginosa) [µg/mL]	MIC (Streptococcus pyogenes) [µg/mL]	MIC (Staphylococcus aureus [16]) [µg/mL]	also measured
Cc1cc(O)c2c(c1)C(=O)c1cc(O)cc(O)c1C2=O [EMODIN]	inactive	inactive	inactive	inactive	inactive	> 64	> 64	> 64	16 (≈ 59.2 µM)	> 64	16 (≈ 59.2 µM)	> 64	1 (≈ 3.7 µM)	2 (≈ 7.4 µM)	4 (≈ 14.8 µM)	32 (≈ 118 µM)	32 (≈ 118 µM)	> 64	> 64	4 (≈ 14.8 µM)	MIC (Bacillus subtilis [6]): 8 µg/mL (≈ 29.6 µM); MIC (Staphylococcus aureus [11]): 2 µg/mL (≈ 7.4 µM); MIC (Staphylococcus aureus [12]): 2 µg/mL (≈ 7.4 µM)
COc1cc2cc3c(c(O)c2c(O)c1-c1c(O)cc2c(O)c4c(cc2c1O)CC(C)(O)CC4=O)C(=O)CC(C)(O)C3 (single isomer, unassigned; atropisomer) [FLAVOMANNIN D]		Active	inactive	inactive	inactive	> 64	> 64	> 64	64 (≈ 114 µM)	> 64	32 (≈ 57.1 µM)	> 64	64 (≈ 114 µM)	8 (≈ 14.3 µM)	8 (≈ 14.3 µM)	> 32	> 32	> 64	64 (≈ 114 µM)	8 (≈ 14.3 µM)	concentration giving maximal yorB promoter induction (Bacillus subtilis [1]): 2 µg/mL; growth inhibition (GI) (Bacillus subtilis [17]): Active; growth inhibition (GI) (Staphylococcus aureus [18]): Dose-dependent effect
Cc1cc(O)c2c(c1)C(=O)c1c(c(O)cc(O)c1-c1c(O)cc(O)c3c1C(=O)c1cc(C)cc(O)c1C3=O)C2=O [SKYRIN]	inactive	inactive	inactive	inactive	inactive	> 64	> 64	> 64	4 (≈ 7.43 µM)	32 (≈ 59.4 µM)	16 (≈ 29.7 µM)	> 64	4 (≈ 7.43 µM)	4 (≈ 7.43 µM)	4 (≈ 7.43 µM)			> 64	> 64	2 (≈ 3.71 µM)	MIC (Staphylococcus aureus [12]): 2 µg/mL (≈ 3.71 µM); growth inhibition (GI) (THP-1 [19]): Non-toxic; growth inhibition (GI) (BALB/3T3 [20]): Non-toxic
CO[C@@]12[C@H](COC(N)=O)C3=C(C(=O)C(C)=C(N)C3=O)N1C[C@@H]1N[C@@H]12		Active																			
COc1cc2cc3c(c(O)c2c(O)c1-c1c(O)cc2cc4c(c(O)c2c1O)C(=O)CC(C)(O)C4)C(=O)CC(C)(O)C3 (single isomer, unassigned; atropisomer) [FLAVOMANNIN C]	inactive		inactive	inactive	inactive	> 64	> 64	> 64	> 64	> 64	32 (≈ 57.1 µM)	> 64	> 64	32 (≈ 57.1 µM)	64 (≈ 114 µM)	> 32	> 32	> 64	> 64	16 (≈ 28.5 µM)	growth inhibition (GI) (Bacillus subtilis [17]): Active; growth inhibition (GI) (Staphylococcus aureus [18]): Dose-dependent effect
O=C(O)c1cn(C2CC2)c2cc(N3CCNCC3)c(F)cc2c1=O [CIPROFLOXACIN]		Active																			Activity (Bacillus subtilis [21]): Active; fold change (FC) (Bacillus subtilis [22]): 20
CC1(O)CC(=O)c2c(cc3cc(O)c(-c4c(O)cc5cc6c(c(O)c5c4O)C(=O)CC(C)(O)C6)c(O)c3c2O)C1 (single isomer, unassigned; atropisomer) [FLAVOMANNIN A]	inactive		inactive	inactive	inactive	> 64	> 64	> 64	> 64	> 64	> 64	> 64	> 64	8 (≈ 14.6 µM)	16 (≈ 29.3 µM)	> 32	> 32	> 64	> 64	16 (≈ 29.3 µM)	fold change (FC) (Bacillus subtilis [2]): <2; Activity (Bacillus subtilis [23]): Active; growth inhibition (GI) (Bacillus subtilis [17]): Active; growth inhibition (GI) (Staphylococcus aureus [18]): Dose-dependent effect
Cc1cc(O)c2c(c1)C(=O)c1cc(O)c(-c3c(O)cc4c(O)c5c(cc4c3O)CC(C)(O)CC5=O)c(O)c1C2=O (single isomer, unassigned; atropisomer) [Talaromannin B]		Active	inactive	inactive	inactive	> 64	> 64	> 64	> 64	> 64	64 (≈ 118 µM)	64 (≈ 118 µM)	32 (≈ 59 µM)	16 (≈ 29.5 µM)	16 (≈ 29.5 µM)	> 32	> 32	> 64	32 (≈ 59 µM)	8 (≈ 14.7 µM)	concentration giving maximal yorB promoter induction (Bacillus subtilis [1]): 8 µg/mL; Activity (Bacillus subtilis [23]): Active; growth inhibition (GI) (Bacillus subtilis [17]): Active; growth inhibition (GI) (Staphylococcus aureus [18]): Dose-dependent effect; MIC (Staphylococcus aureus [24]): 8 µg/mL (≈ 14.7 µM)
